Results from ChEMBL document CHEMBL4014317, “Urinary Tract Infection: Which Conformation of the Bacterial Lectin FimH Is Therapeutically Relevant?” (J Med Chem, 2017).
In brackets after ≈: the same amount, converted by molar mass.

Experiments:
[1] = (§1) Competitive binding affinity to 6His-tagged recombinant Escherichia coli FimH lectin domain expressed in Escherichia coli HM125 after 24 hrs in presence of fluorescence labelled N-(2-(3-(3',6'-dihydroxy-3-oxo-3H-spiro[isobenzofuran-1,9'-xanthene]-5-yl)thioureido)ethyl)-4-methylbenzamide by fluorescence polarization assay
In short: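 FimH lectin domain (His6-tagged via thrombin site) was expressed in E. coli HM125 and affinity-purified. Serially diluted competitor was added to 50 nM protein plus 50 nM fluorescent ligand in 20 mM HEPES pH 7.4, 150 mM NaCl, 50 μg/mL BSA. Mixtures were incubated ≥24 h at equilibrium, and FP was read at 485/528 nm. KD came from an equilibrium competition fit, n = 3, SD.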

[2] = Kinetic solubility of compound in pH 7.4 buffer after 15 hrs; format: physicochemical; conditions: read-out: Kinetic_solubility
In short: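 DMSO stock (100 mM) was diluted into aqueous universal buffer pH 7.4 to 1 mM final (1% DMSO), in triplicate. After 15 h, solutions were filtered and mixed 1:1 with 1-propanol. Dissolved amount was quantified by UV (190–500 nm) against reference spectra at 0.167 mM in buffer/propanol.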

[3] = 1-octanol/water partition coefficient, log D of the compound at 1 uM at pH 7.4 after 2 hrs by LC-MS analysis; format: physicochemical
[4] = as §1, with “to full length” for “to”, “CRD” for “lectin domain”, “1 hr” for “24 hrs”
In short: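 Full-length FimH was stabilized by FimG donor-strand peptide complementation. Serially diluted competitor was titrated into 300 nM FimHFL plus 10 nM fluorescent ligand in 20 mM HEPES pH 7.4, 150 mM NaCl, 50 μg/mL BSA. Mixtures were incubated ≥1 h at rt, and FP was read at excitation 485 nm and emission 528 nm. KD came from an equilibrium competition fit, n = 1.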

[5] = Binding affinity to full length 6His-tagged recombinant Escherichia coli FimH CRD expressed in Escherichia coli HM125 by isothermal titration calorimetry
In short: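 FimHFL was coexpressed with FimC in E. coli HM125, and FimC was displaced by a FimG donor-strand peptide to give a stable construct. Buffer was 20 mM HEPES pH 7.4, 150 mM NaCl, with protein extensively dialyzed against it. Ligand (200–600 μM) was titrated into 20.3–62.1 μM protein in 1.5–2 μL injections at rt, single run. Isotherms were integrated automatically.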

Escherichia coli = assay: Selectivity ratio of Kd for full length 6His-tagged recombinant Escherichia coli FimH CRD expressed in Escherichia coli HM125 to Kd for 6His-tagged recombinant Escherichia coli FimH lectin domain expressed in Escherichia coli HM125
In short: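 Competitive FP, with Kd for each construct and the ratio taken as FimHFL/FimHLD. FimHFL was stabilised by donor-strand (DsG) complementation, run at 300 nM with 10 nM tracer for ≥1 h. FimHLD and tracer were equimolar at 50 nM, ≥24 h. Buffer: 20 mM HEPES pH 7.4, 150 mM NaCl, 50 μg/mL BSA; rt. Ex 485/em 528 nm, equilibrium competition fit; FL n=1, LD n=3.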

Structure (SMILES)	solubility kinetic at 15 h [2]	logD at 2 h, 1 µM [3]	Selectivity ratio (Escherichia coli)	Kd [1]	Kd [4]	Kd [5]
N#Cc1cccc(-c2ccc(O[C@H]3O[C@H](CO)[C@@H](O)[C@H](O)[C@@H]3O)c(Cl)c2)c1	227 µg/mL (≈ 579 µM)	2.1	–	0.3 nM	85.9 nM	–
CC(=O)c1ccc(-c2ccc(O[C@H]3O[C@H](CO)[C@@H](O)[C@H](O)[C@@H]3O)c(Cl)c2)cc1	16 µg/mL (≈ 39.1 µM)	2.1	–	0.3 nM	98.6 nM	–
Cc1ccc(C(=O)NCCNC(=S)Nc2ccc3c(c2)C(=O)OC32c3ccc(O)cc3Oc3cc(O)ccc32)cc1	–	–	–	–	137 nM	–
OC[C@H]1O[C@H](Oc2ccc(-c3ccc(Cl)c(Cl)c3)cc2Cl)[C@@H](O)[C@@H](O)[C@@H]1O	2.3 µg/mL (≈ 5.28 µM)	–	–	4.3 nM	692 nM	–
O=[N+]([O-])c1cccc(-c2ccc(O[C@H]3O[C@H](CO)[C@@H](O)[C@H](O)[C@@H]3O)c(Cl)c2)c1	23 µg/mL (≈ 55.9 µM)	2.4	–	0.1 nM	39.1 nM	–
OC[C@H]1O[C@H](Oc2ccc(-c3ccc(Cl)c(C(F)(F)F)c3)cc2Cl)[C@@H](O)[C@@H](O)[C@@H]1O	1 µg/mL (≈ 2.13 µM)	–	–	5.7 nM	377 nM	–
OC[C@H]1O[C@H](Oc2ccc(-c3ccc(C(F)(F)F)cc3)cc2Cl)[C@@H](O)[C@@H](O)[C@@H]1O	22 µg/mL (≈ 50.6 µM)	3.4	–	3.9 nM	415 nM	–
N#Cc1ccc(-c2ccc(O[C@H]3O[C@H](CO)[C@@H](O)[C@H](O)[C@@H]3O)c(Cl)c2)cc1	–	–	–	–	83.8 nM	130 nM
O=[N+]([O-])c1ccc(-c2ccc(O[C@H]3O[C@H](CO)[C@@H](O)[C@H](O)[C@@H]3O)c(Cl)c2)cc1	117 µg/mL (≈ 284 µM)	2.3	–	0.5 nM	140 nM	–
CCCCCCCO[C@H]1O[C@H](CO)[C@@H](O)[C@H](O)[C@@H]1O	> 3000 µg/mL	1.7	100	–	3600 nM	3200 nM
OC[C@H]1O[C@H](Oc2ccc(-c3cccc(C(F)(F)F)c3)cc2Cl)[C@@H](O)[C@@H](O)[C@@H]1O	36 µg/mL (≈ 82.8 µM)	3.3	–	3.3 nM	575 nM	–

Further lines, with some results ahead:

solubility kinetic at 15 h [2]	logD at 2 h, 1 µM [3]	Selectivity ratio (Escherichia coli)	Structure (SMILES)	Kd [1]	Kd [4]	Kd [5]
5.7 µg/mL (≈ 14.2 µM)	3.2	–	OC[C@H]1O[C@H](Oc2ccc(-c3cccc(Cl)c3)cc2Cl)[C@@H](O)[C@@H](O)[C@@H]1O	2.3 nM	353 nM	–
7.4 µg/mL (≈ 19.4 µM)	3.3	–	Cc1ccc(-c2ccc(O[C@H]3O[C@H](CO)[C@@H](O)[C@H](O)[C@@H]3O)c(Cl)c2)cc1	2.7 nM	297 nM	–
5.5 µg/mL (≈ 15 µM)	2.6	–	OC[C@H]1O[C@H](Oc2ccc(-c3ccccc3)cc2Cl)[C@@H](O)[C@@H](O)[C@@H]1O	2.8 nM	458 nM	–
8 µg/mL (≈ 18.4 µM)	–	–	OC[C@H]1O[C@H](Oc2ccc(-c3ccc(Cl)cc3Cl)cc2Cl)[C@@H](O)[C@@H](O)[C@@H]1O	2.8 nM	465 nM	–
3.5 µg/mL (≈ 8.72 µM)	3.3	–	OC[C@H]1O[C@H](Oc2ccc(-c3ccc(Cl)cc3)cc2Cl)[C@@H](O)[C@@H](O)[C@@H]1O	3.9 nM	251 nM	–
7.1 µg/mL (≈ 18.6 µM)	3	–	Cc1cccc(-c2ccc(O[C@H]3O[C@H](CO)[C@@H](O)[C@H](O)[C@@H]3O)c(Cl)c2)c1	1.7 nM	380 nM	–
135 µg/mL (≈ 354 µM)	2.9	–	Cc1ccccc1-c1ccc(O[C@H]2O[C@H](CO)[C@@H](O)[C@H](O)[C@@H]2O)c(Cl)c1	2.5 nM	436 nM	–
> 280 µg/mL	2.4	–	COc1ccccc1-c1ccc(O[C@H]2O[C@H](CO)[C@@H](O)[C@H](O)[C@@H]2O)c(Cl)c1	2.3 nM	391 nM	–
3.8 µg/mL (≈ 9.58 µM)	2.7	–	COc1ccc(-c2ccc(O[C@H]3O[C@H](CO)[C@@H](O)[C@H](O)[C@@H]3O)c(Cl)c2)cc1	2 nM	344 nM	–
28 µg/mL (≈ 69.8 µM)	3.1	–	OC[C@H]1O[C@H](Oc2ccc(-c3ccccc3Cl)cc2Cl)[C@@H](O)[C@@H](O)[C@@H]1O	2.6 nM	434 nM	–
